The list is not random: actives were taken first. Their share in the collection is about 9.4%.
Beta apoptosis: inhibitors of cytokine-induced beta cell apoptosis, primary screen, luminescence | INS-1E cytokine-induced death, ATP luminescence, 48 h; percent of positive-control rescue, neutral wells zero | protection from apoptosis, % (no concentration beside the values) | hit rate 0.8% among 300,000 | AID 435005, 2010;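 active means Every replicate reaches about 75%, or at least half do and their mean reaches it too, limit read from the data; inconclusive means At least half of replicates reach the limit but their mean does not; inactive means Under half of replicates reach the limit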;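 further: 0% = cytokine-treated negative control wells and 100% = positive control rescue; higher means more ATP so stronger rescue from cytokine killing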
CSC inhib: cancer stem cell viability inhibitors, primary screen, luminescence | cancer stem cell-like cells viability | inhibition, % at 7.5 µM | hit rate 1.1% among 300,000; in the data active means inhibition above about 75%; inconclusive means no clear call, values can overlap the other calls; tested in HMLE shEcad cells
Mdm2-MdmX inh: inhibitors of human Mdm2-MdmX association, primary screen, cell-based, luminescence, split luciferase, SaOS-2, uHTS. Protein Mdm4 (Homo sapiens) + E3 ubiquitin-protein ligase Mdm2 (Homo sapiens), …. SaOS-2 split-luciferase Mdm2/MdmX complementation. inhibition, % at 8 µM. hit rate 3% among 330,000. AID 485346, 2010;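 active means inhibition of at least 50% at 8 µM in the primary screen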
Target sequence (O15151 whole entry, looked up): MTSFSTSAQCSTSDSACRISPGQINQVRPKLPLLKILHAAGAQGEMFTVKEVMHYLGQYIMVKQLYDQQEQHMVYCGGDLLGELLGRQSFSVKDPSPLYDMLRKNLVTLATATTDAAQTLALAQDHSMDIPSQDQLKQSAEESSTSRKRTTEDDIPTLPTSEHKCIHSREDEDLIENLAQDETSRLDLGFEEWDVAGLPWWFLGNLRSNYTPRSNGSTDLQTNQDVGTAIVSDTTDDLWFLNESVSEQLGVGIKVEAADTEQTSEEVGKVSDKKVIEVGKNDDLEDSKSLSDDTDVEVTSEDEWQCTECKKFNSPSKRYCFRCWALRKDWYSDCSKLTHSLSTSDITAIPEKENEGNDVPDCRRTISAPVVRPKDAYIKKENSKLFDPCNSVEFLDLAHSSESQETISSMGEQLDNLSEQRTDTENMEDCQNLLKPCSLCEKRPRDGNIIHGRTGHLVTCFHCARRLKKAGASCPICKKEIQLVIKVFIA
Target sequence (Q00987 whole entry, looked up): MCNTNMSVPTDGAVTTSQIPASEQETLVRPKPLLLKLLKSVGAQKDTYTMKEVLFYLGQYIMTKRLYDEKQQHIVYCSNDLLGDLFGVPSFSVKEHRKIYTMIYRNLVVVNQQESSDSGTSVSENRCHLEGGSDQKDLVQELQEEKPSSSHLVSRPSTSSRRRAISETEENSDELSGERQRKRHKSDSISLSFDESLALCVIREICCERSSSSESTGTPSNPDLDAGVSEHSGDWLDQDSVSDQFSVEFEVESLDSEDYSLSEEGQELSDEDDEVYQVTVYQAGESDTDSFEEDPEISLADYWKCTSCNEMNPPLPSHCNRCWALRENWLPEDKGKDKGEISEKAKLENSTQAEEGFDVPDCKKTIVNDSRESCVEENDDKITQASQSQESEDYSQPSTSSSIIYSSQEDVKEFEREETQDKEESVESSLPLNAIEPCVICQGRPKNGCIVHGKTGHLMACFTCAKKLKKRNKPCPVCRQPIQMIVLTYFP
T cruzi repl: inhibitors of intracellular T. cruzi growth, primary screen, luminescence, NIH3T3 host cells | inhibition, % (no concentration beside the values) | T. cruzi beta-gal in NIH3T3, 90 h | hit rate 1.4% among 300,000;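 active means mean inhibition across valid replicates above about 55%, limit read from the data; inconclusive means mean below that limit but half or more replicates reach it; inactive means mean below it, under half of replicates reach it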;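 further: signal also drops with host cell toxicity which is not excluded here; 0% = plate median of DMSO wells and 100% = zero luminescence signal; higher percent means less beta-gal luminescence so fewer parasites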
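System: Mouse NIH/3T3 fibroblasts infected with β-gal-expressing T. cruzi Tulahuen C4 | Quantity: NIH/3T3 cells, 5,000 per well | Reagent: 5000 reporter trypomastigotes per well | Dosing: Compound pinned at 50 nL/well, DMSO | Schedule: 3 h host attachment, then at least 90 h co-culture | Detection: GalScreen luminescence, 60 min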
SKKanGAS inh: S. pyogenes SKKanGAS growth inhibitors in kanamycin, primary screen, streptokinase expression inhibitor project, SKKanGAS strain, BacTiter-Glo luminescence | 6 h | inhibition, % at 7.5 µM | hit rate 1.3% among 300,000 | AID 1662, 2009;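 active means mean replicate score, as percent of positive control median, at least 50; inconclusive means mean below 50 but one replicate at or above 50; inactive means mean and every replicate below 50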;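 further: strain carries kanamycin resistance gene driven by streptokinase promoter and grows in 40 µg/ml kanamycin; loss of luminescence reflects streptokinase promoter inhibition or plain growth inhibition; 0% = median of DMSO wells and 100% = positive control at its reference dose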
Lmaj promast: Leishmania major promastigote growth inhibition, primary screen; inhibition, % at 10 µM; hit rate 9% among 200,000; Leishmania major promastigotes, resazurin fluorescence viability; in the data active means inhibition above about 50%;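 further: promastigotes grown with compound for 44 hours at 28 °C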
Lmaj promast 1uM: Leishmania major promastigote growth inhibition, confirmation, 1 µM repeat of primary hits. shares compounds with Lmaj promast. L. major promastigote growth, resazurin fluorescence, 48 h. inhibition, % at 1 µM. hit rate 13% among 1,100;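 active means inhibition above about 50% in both repeat tests, limit read from the data; inconclusive means one repeat under the set limit, the other over it; inactive means both repeats under the set limit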
The depositor's hits bear a star; u = inconclusive; x = not tested or not shown.

SMILES	Beta apoptosis	CSC inhib	Mdm2-MdmX inh	T cruzi repl	SKKanGAS inh	Lmaj promast	Lmaj promast 1uM
Oc1ccccc1-c1nc(/C=C/c2ccccc2)nn1-c1ccccc1	2	25	x	15	15	98*	6
O=[N+]([O-])c1cccnc1Sc1ccccc1Cl	x	2	13	-11	-5	x	x
COc1cccc(CN=c2c([N+](=O)[O-])nn(-c3ccccc3C)n2O)c1	3	5	-12	22	9	33	x
Cc1ccc(-c2cc[n+](Cc3ccccc3)cc2)cc1	51	4	16	x	x	92*	3
CN(C)c1ccc(/C=N/NC(=O)c2nonc2N)cc1[N+](=O)[O-]	-2	-9	9	-4	-5	-6	x
COc1ccc(/C=N/Nc2nonc2N)cc1	6	-16	-8	-27	-18	-1	x
Cc1ccc(/C=C/C(=O)Nc2cc(S(=O)(=O)N3CCOCC3)ccc2N2CCOCC2)cc1	2	x	-7	x	x	x	x
COc1ccc(C(=O)NCc2nnc(SCC(=O)NCc3ccco3)o2)cc1OC	0	-11	25	8	2	x	x
CN(Cc1ccccc1)C(=S)Nc1ccc(OC(F)F)cc1	x	x	-40	-4	-4	-6	x
CCOC(=O)C1CCN(C(=S)Nc2cc(OC)c(OC)cc2C(=O)OC)CC1	x	x	-4	49	1	61*	8
CCOc1ccc2nc(N(CCN(CC)CC)C(=O)c3cccc([N+](=O)[O-])c3)sc2c1	-4	5	-17	50	7	10	x
CCOC(=O)Nc1ccc2c(c1)N(C(=O)N1CCN(C)CC1)c1ccccc1S2	2	5	23	0	0	84*	10
CC(=O)c1ccc(Nc2cc(C)nc3c(C)cccc23)cc1	23	54	33	-1	2	27	x
CC(C)c1ccccc1NC(=O)COC(=O)Cc1c[nH]c2ccccc12	x	2	-8	-30	-9	50*	-2
O=C(CCc1ccccc1)Nc1nnc(-c2ccccn2)o1	-4	5	8	-11	10	62*	34
CC1Cc2ccccc2N1C(=S)Nc1ccc(S(N)(=O)=O)cc1 (stereo not given)	0	10	37	20	5	80*	-22
Cc1ccc(NC(=O)Cn2cnc3cc([N+](=O)[O-])ccc3c2=O)cc1	-3	-9	7	52	-1	x	x
NC(=S)Nc1cccc2cc3ccccc3cc12	x	4	-60	-15	18	98*	-7
COc1ccc(CC(=O)NC(C)c2nnc(SCC(=O)c3ccc(Br)cc3)n2C)cc1 (stereo not given)	-1	2	1	x	1	75*	-4
O=C(NCc1cccnc1)C(=O)NCC1OCCCN1S(=O)(=O)c1ccc(F)cc1 (stereo not given)	-1	-14	-4	-7	0	x	x
Cc1ccccc1NS(=O)(=O)c1cc(C(=O)NCc2ccco2)ccc1C	-2	0	-4	6	2	59*	-11
COc1ccc(NC2=Nc3cccc4cccc2c34)cc1	1	-6	-25	6	-10	74*	27
CCN(CC)S(=O)(=O)c1cc(NC(=O)CNc2cccc(S(=O)(=O)N3CCOCC3)c2)ccc1C	34	-2	29	-6	-1	x	x
O=C(NCCC(=O)N1CCCCCCC1)c1ccc(Cl)cc1	1	13	-3	0	7	x	x
CCCCn1c(=N)n(CC(=O)c2ccco2)c2ccccc21	3	-2	-11	4	-1	11	x
SMILES	Beta apoptosis	CSC inhib	Mdm2-MdmX inh	T cruzi repl	SKKanGAS inh	Lmaj promast	Lmaj promast 1uM
C=CCSc1nnc2c(n1)[nH]c1c(C)cccc12	23	16	-98	-3	4	61*	11
CCc1ccccc1Nc1nc2ccccc2n1C	22	-11	-40	-7	8	57*	7
O=C(COC(=O)c1ccc(Cl)nc1)Nc1cc(S(=O)(=O)N2CCOCC2)ccc1Cl	1	-9	7	x	x	x	x
O=C(C[n+]1ccccc1)N/N=C/c1cccs1	-7	-10	9	-2	-4	-1	x
CC(=O)Nc1ccc(NC(=O)C(C)OC(=O)CCSc2ccccc2Cl)cc1 (stereo not given)	-6	-13	7	x	x	x	x
CC1(C)CC2(CC(c3ccccc3F)c3cc(Cl)c(O)cc3O2)NC(=S)N1 (stereo not given)	8	16	24	52	14	83*	-14
CCOC(=O)Nc1ccc2c(c1)Nc1ccccc1S2	5	-3	-4	63*	16	67*	-15
COc1ccc2cc(Br)ccc2c1CC(=O)NC1CC(C)(C)NC(C)(C)C1	0	32	33	15	4	100*	-10
CCc1c(C)sc(NC(=O)c2ccco2)c1C(=O)N1CCCCC1	-12	1	-6	9	-5	53*	-5
NNC(=O)C1SCCN1S(=O)(=O)c1ccc(Cl)cc1 (stereo not given)	-5	-16	29	1	4	x	x
Cc1ccc(-c2cc(-c3n[nH]c(=S)o3)c3ccccc3n2)cc1	32	57	x	17	48	56*	-10
Cc1cccc(NC(=S)NC2CC3CCCC(C2)N3CC(C)C)c1 (stereo not given)	-4	-15	-17	0	-3	95*	5
CCCCc1cc(O)c(CCCC)c(O)c1	19	6	20	31	14	99*	32
CCOC(=O)C1=NN(c2ccccc2)C2(S1)SC(C(C)=O)=C(C)N2c1ccccc1 (stereo not given)	-4	15	34	-19	11	61*	3
N#CCSc1nnc(COc2cccc3ccccc23)n1-c1ccccc1	x	-9	25	38	x	31	x
CC1=CC(=C(C#N)C#N)C=C(C)N1Cc1ccccc1	-5	0	12	-2	-3	5	x
CC(C)CN(C(=O)c1cccs1)C1CCS(=O)(=O)C1 (stereo not given)	x	x	4	0	-1	x	x
O=C(CCn1cnnn1)Nc1ccccc1	-6	-9	18	-8	-2	-7	x
Cc1c(C(=O)NCC2COc3ccccc3O2)oc2ccc(S(=O)(=O)N3CC(C)CC(C)C3)cc12 (stereo not given)	8	30	39	63*	7	59*	6
O=C(O)c1ccccc1C(=O)Nc1nc(-c2ccc3ccccc3c2)cs1	x	9	-10	-15	12	x	x
CSc1nnc(-c2cc(-c3ccc(C)cc3)nc3ccccc23)o1	2	-12	30	-1	-4	64*	-9
Cc1cccc(NC(=O)CSc2nc3ccccc3c(=O)n2C)c1	6	7	11	14	-17	x	x

Screening data as filed in PubChem BioAssay.
